Data taken from ChEMBL document CHEMBL3822361, “Novel 1,6-naphthyridin-2(1H)-ones as potential anticancer agents targeting Hsp90” (Eur J Med Chem, 2016).
The source made the active and inactive calls. The rule behind the calls is not given here.

Key:
[1] = system: MCF7; experiment: Antiproliferative activity against human MCF7 cells measured after 48 hrs by MTT assay; assay type: functional, cell-based; conditions: MCF7, 48 h
Method in brief: (§1)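 Cells grown in DMEM with 2 mM L-glutamine, penicillin/streptomycin and 5% FBS at 37 °C, 5% CO2; seeded 6000/well in 96-well plates, attached 24 h. Compounds added over a concentration range in DMSO (1% final), 48 h. MTT (2.5 mg/mL in PBS) added for 3.5 h, formazan dissolved in DMSO, OD 570 nm. Growth relative to 1% DMSO; IC50 from separate triplicate experiments.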

[2] = system: MCF7; experiment: Antiproliferative activity against human MCF7 cells measured after 5 days by MTS assay; assay type: functional, cell-based; conditions: MCF7, 120 h
[3] = system: MDA-MB-468; experiment: Antiproliferative activity against human MDA-MB-468 cells measured after 48 hrs by MTT assay; assay type: functional, cell-based; conditions: MDA-MB-468, 48 h; method in brief: as §1
[4] = system: MDA-MB-468; experiment: Effect on cell cycle distribution in human MDA-MB-468 cells assessed as accumulation at G2/M-phase at 2 uM measured after 48 hrs by propidium iodide staining-based flow cytometry; assay type: functional
Method in brief: (§2)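 MDA-MB-468 seeded 40,000/well in 24-well plates, 24 h at 37 °C, 5% CO2, then treated 48 h with compounds in DMSO (1% final). Cells trypsinized, washed in PBS, fixed in 70% ethanol, rehydrated in PBS, stained with propidium iodide in PBS. Phase distribution (G1, S, G2/M, polyploid, subG1) read by flow cytometry.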

[5] = molecular target: T1, Heat shock protein HSP90 (Homo sapiens) (UniProt P07900+P08238); experiment: Inhibition of HSP90 in human MCF7 cells assessed as Raf-1 protein degradation at 1.5 times IC50 measured after 48 hrs by western blot analysis; assay type: cell-based
Method in brief: (§3)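 Cells seeded in 6-well plates, 24 h at 37 °C, 5% CO2, then exposed 48 h to compound or 17-AAG in DMSO (1% final) or to vehicle. Lysed 2 h on ice in buffer with protease and phosphatase inhibitors, sonicated, protein measured by BCA. Equal protein run on SDS-PAGE, moved to PVDF, primary antibodies overnight at 4 °C, HRP secondary 1 h, ECL chemiluminescence.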

[6] = system: MDA-MB-468; experiment: Cell cycle arrest in human MDA-MB-468 cells at 15 uM measured after 48 hrs by propidium iodide staining-based FACS analysis; assay type: functional; method in brief: as §2
[7] = system: MDA-MB-468; experiment: Induction of apoptosis in human MDA-MB-468 cells assessed as mortality at 15 uM measured after 48 hrs by Annexin V-FITC/propidium iodide staining-based flow cytometry; assay type: functional; conditions: MDA-MB-468, 48 h
Method in brief: (§4)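 MDA-MB-468 cells seeded in wells, held 24 h at 37 °C in 5% CO2, then exposed to compound in DMSO (1% DMSO final) for 48 h. Floating and trypsinised adherent cells pooled, PBS-washed, stained with annexin V-FITC plus propidium iodide in binding buffer 15 min on ice in the dark. Flow cytometry, ≥10 000 events per sample; annexin V-positive cells scored apoptotic.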

[8] = system: MDA-MB-468; experiment: Effect on cell cycle in human MDA-MB-468 cells assessed as accumulation at subG1-phase at 15 uM measured after 48 hrs by propidium iodide staining-based FACS analysis; assay type: functional; method in brief: as §2
[9] = system: MDA-MB-468; experiment: Effect on actin level in human MDA-MB-468 cells at 1.5 times IC50 measured after 48 hrs by western blot analysis; assay type: cell-based; conditions: mda-mb-468, 48 h; method in brief: as §3
[10] = molecular target: T1, Heat shock protein HSP90 (Homo sapiens); experiment: Inhibition of HSP90 in human MCF7 cells assessed as induction of prosurvival heat shock response at 1.5 times IC50 measured after 48 hrs by Western blot analysis; assay type: cell-based; method in brief: as §3
[11] = molecular target: T1, Heat shock protein HSP90 (Homo sapiens); experiment: Inhibition of HSP90 in human MCF7 cells assessed as ER-alpha protein degradation at 1.5 times IC50 measured after 48 hrs by western blot analysis; assay type: cell-based; method in brief: as §3
[12] = system: MCF7; experiment: Effect on actin level in human MCF7 cells at 1.5 times IC50 measured after 48 hrs by western blot analysis; assay type: cell-based; conditions: mcf7, 48 h; method in brief: as §3
[13] = system: MDA-MB-468; experiment: Effect on HSP90 level in human MDA-MB-468 cells at 1.5 times IC50 measured after 48 hrs by western blot analysis; assay type: cell-based; conditions: mda-mb-468, 48 h; method in brief: as §3
[14] = molecular target: T1, Heat shock protein HSP90 (Homo sapiens); experiment: Inhibition of HSP90 in human MDA-MB-468 cells assessed as Raf-1 protein degradation at 1.5 times IC50 measured after 48 hrs by western blot analysis; assay type: cell-based; method in brief: as §3
[15] = molecular target: T1, Heat shock protein HSP90 (Homo sapiens); experiment: Inhibition of HSP90 in human MCF-7 cells assessed as ER-alpha protein degradation at 1.5 times IC50 measured after 48 hrs by western blot analysis
[16] = system: MCF7; experiment: Effect on HSP90 level in human MCF7 cells at 1.5 times IC50 measured after 48 hrs by western blot analysis; assay type: cell-based; conditions: mcf7, 48 h; method in brief: as §3
[17] = system: MDA-MB-468; experiment: Induction of apoptosis in human MDA-MB-468 cells at 2 uM measured after 48 hrs by Annexin V-FITC/propidium iodide staining-based flow cytometry; assay type: functional, cell-based
Method in brief: (§5)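 Cells incubated 24 h at 37 °C, 5% CO2, then given compounds in DMSO (1% final) for 48 h. Floating and trypsinized adherent cells pooled, PBS-washed, stained with annexin V-FITC plus propidium iodide in binding buffer, 15 min on ice in the dark. Flow cytometry, ≥10 000 events per sample; annexin V-positive cells scored as apoptotic.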

[18] = system: MDA-MB-468; experiment: Effect on cell cycle in human MDA-MB-468 cells assessed as accumulation at subG1-phase at 10 uM measured after 48 hrs by propidium iodide staining-based FACS analysis; assay type: functional; method in brief: as §2
[19] = system: MDA-MB-468; experiment: Cell cycle arrest in human MDA-MB-468 cells at 10 uM measured after 48 hrs by propidium iodide staining-based FACS analysis; assay type: functional; method in brief: as §2
[20] = system: MDA-MB-468; experiment: Induction of apoptosis in human MDA-MB-468 cells assessed as mortality at 10 uM measured after 48 hrs by Annexin V-FITC/propidium iodide staining-based flow cytometry; assay type: functional; conditions: MDA-MB-468, 48 h; method in brief: as §4
[21] = system: MDA-MB-468; experiment: Induction of apoptosis in human MDA-MB-468 cells at 4 uM measured after 48 hrs by Annexin V-FITC/propidium iodide staining-based flow cytometry; assay type: functional, cell-based; method in brief: as §5
[22] = system: MDA-MB-468; experiment: Effect on cell cycle distribution in human MDA-MB-468 cells assessed as accumulation at G2/M-phase at 4 uM measured after 48 hrs by propidium iodide staining-based flow cytometry; assay type: functional; method in brief: as §2

## C=CCNC1=C2C[C@@H](C)C[C@H](OC)[C@H](O)[C@@H](C)/C=C(\C)[C@H](OC(N)=O)[C@@H](OC)/C=C\C=C(/C)C(=O)NC(=CC1=O)C2=O [TANESPIMYCIN]
[1]
  IC50: 0.029 µM
[2]
  IC50: 0.005 µM
[3]
  IC50: 1.57 µM
[4]
  Activity: Active

## Cn1c(=O)c(NC(=O)c2ccccc2)cc2cnc(NCCN3CCOCC3)cc21
[1]
  IC50: > 100 µM
[3]
  IC50: > 100 µM

## Cn1c(=O)c(NC(=O)c2cccc(-c3ccccc3)c2)cc2cnc(N3CCN(CCO)CC3)cc21
[1]
  IC50: 15.2 µM
[5]
  inhibition: Active
[6]
  Activity: inactive
[7]
  mortality at 15 µM: 80%
[8]
  Activity: Active
[9]
  Activity: Non-toxic
[10]
  inhibition: Active
[11]
  inhibition: Active
[12]
  Activity: Non-toxic
[13]
  Activity: Toxic
[14]
  inhibition: Active
[15]
  inhibition: Active
[16]
  Activity: Toxic
[3]
  IC50: 14.7 µM

## COc1cc(C(=O)Nc2cc3cnc(NCCN(C)C)cc3n(C)c2=O)cc(OC)c1OC
[1]
  IC50: 21.5 µM
[3]
  IC50: 15.6 µM

## COc1ccc(C(=O)Nc2cc3cnc(N4CCN(C)CC4)cc3n(C)c2=O)cc1
[1]
  IC50: 35.4 µM
[3]
  IC50: 12.6 µM

## COc1ccc(C(=O)Nc2cc3cnc(NCCN4CCOCC4)cc3n(C)c2=O)cc1
[1]
  IC50: > 100 µM
[3]
  IC50: > 100 µM

## CC(=O)Nc1cc2cnc(NCCN(C)C)cc2n(C)c1=O
[1]
  IC50: > 100 µM
[3]
  IC50: > 100 µM

## Cn1c(=O)c(NC(=O)c2cccc(-c3ccccc3)c2)cc2cnc(NCCN3CCOCC3)cc21
[1]
  IC50: 4.85 µM
[5]
  inhibition: Active
[9]
  Activity: Non-toxic
[11]
  inhibition: Active
[12]
  Activity: Non-toxic
[13]
  Activity: Non-toxic
[17]
  Activity: inactive
[14]
  inhibition: Active
[15]
  inhibition: Active
[16]
  Activity: Non-toxic
[3]
  IC50: 1.96 µM
[4]
  Activity: Active

## COc1ccc(C(=O)Nc2cc3cnc(N4CCN(CCO)CC4)cc3n(C)c2=O)cc1
[18]
  Activity: Active
[1]
  IC50: 8.59 µM
[5]
  inhibition: Active
[9]
  Activity: Non-toxic
[19]
  Activity: inactive
[11]
  inhibition: Active
[12]
  Activity: Non-toxic
[13]
  Activity: Non-toxic
[14]
  inhibition: Active
[15]
  inhibition: Active
[16]
  Activity: Non-toxic
[3]
  IC50: 10.5 µM
[20]
  mortality at 10 µM: 40%

## Cn1c(=O)c(NC(=O)c2ccc(Cl)cc2)cc2cnc(NCCN3CCOCC3)cc21
[1]
  IC50: 6.35 µM
[3]
  IC50: > 100 µM

## CN(C)CCNc1cc2c(cn1)cc(NC(=O)c1ccncc1)c(=O)n2C
[1]
  IC50: 36.6 µM
[3]
  IC50: 8.36 µM

## CN(C)CCNc1cc2c(cn1)cc(NC(=O)c1ccccc1)c(=O)n2C
[1]
  IC50: 35.1 µM
[3]
  IC50: 18.3 µM

## Cn1c(=O)c(NC(=O)c2ccncc2)cc2cnc(NCCN3CCOCC3)cc21
[1]
  IC50: 4.47 µM
[3]
  IC50: > 100 µM

## COc1cccc(C(=O)Nc2cc3cnc(NCCN4CCOCC4)cc3n(C)c2=O)c1
[1]
  IC50: > 100 µM
[3]
  IC50: > 100 µM

## CN(C)CCNc1cc2c(cn1)cc(NC(=O)c1cc3ccccc3s1)c(=O)n2C
[1]
  IC50: 12 µM
[5]
  inhibition: inactive
[9]
  Activity: Non-toxic
[11]
  inhibition: inactive
[12]
  Activity: Non-toxic
[13]
  Activity: Non-toxic
[21]
  Activity: Active
[22]
  Activity: Active
[14]
  inhibition: inactive
[15]
  inhibition: inactive
[16]
  Activity: Non-toxic
[3]
  IC50: 3.57 µM
